Test [1] has as its system RKO. Put plainly: Cytotoxicity against cell cycle arrested RKOp27 cells after 72 hrs by alamar blue assay. The format is functional, cell-based. Conditions: Homo sapiens. The essentials: (§1)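 Human colon carcinoma RKOp27 line carrying ponasterone-A-inducible p27kip1. Induction gives G1-arrested cells, and uninduced cells stay proliferating. Viability was read as metabolic activity by Alamar Blue. IC50 values are the mean ± SD of two independent experiments, each with quadruplicate samples per concentration.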
A general note: Resazurin is reduced to fluorescent resorufin, in cell work by metabolically active cells.

The test system of test [2] is RKO. In words: Cytotoxicity against proliferating RKOp27 cells after 72 hrs by Alamar Blue assay. It counts as functional, cell-based. Conditions: Homo sapiens. Put shortly: as §1
For test [3], the target named is Tubulin (Bos taurus). Put plainly: Inhibition of [3H]colchicine binding to beta tubulin.
Test [4] concerns the target Tubulin (Bos taurus, UniProt Q6B856+Q862L2+Q862F3). In words: Inhibition of MAP containing bovine brain tubulin polymerization. It counts as functional.
Test [5] concerns RKO. Put plainly: Cytotoxicity against RKOp27 cells at 30 uM after 72 hrs by alamar blue assay. The format is functional, cell-based. Conditions: Homo sapiens.

For orientation: IC50 means the concentration that inhibits the measured activity by half. Read a high IC50 as lower potency.

Turning to `Cc1nccn1-c1csc(Nc2cccc(Br)c2)n1`, the IC50 in test [1] and in test [2] was > 100 µM throughout.

As to `COc1ccc(Nc2nc(-n3cc(C)nc3C)cs2)cc1`, the IC50 in test [3] was 7.5 µM; in test [1], > 100 µM; in test [2], 0.25 µM.

In the case of `COc1ccc(Nc2nc(-n3ccnc3C)cs2)cc1`, the IC50 in test [3] is 8 µM; in test [1] it was > 100 µM; in test [2] it was 1.6 µM.

Consider `c1ccc(Nc2nc(-n3ccnc3)cs2)cc1`, for which the IC50 in test [1] and in test [2] was > 100 µM in each case.

As for `Cc1nccn1-c1csc(Nc2ccccc2)n1`, the IC50 in test [1] is > 100 µM; in test [2] it was 32.5 µM.

With `Cc1cn(-c2csc(Nc3cccc(Br)c3)n2)c(C)n1`, the IC50 in test [1] and in test [2] was > 100 µM throughout.

Take `COc1cccc(Nc2nc(-n3c(C)nc4ccccc43)cs2)c1`: the concentration for half-maximal inhibition (IC50) in test [1] was 60 µM; in test [2], 40 µM.

As for `Cc1nc2ccccc2n1-c1csc(Nc2ccc(S(N)(=O)=O)cc2)n1`, the IC50 is 95 µM in test [1] and 45 µM in test [2].

For `COc1cccc(Nc2nc(-n3cc(C)nc3C)cs2)c1`, the IC50 in test [1] turned out to be 60 µM; in test [2], 22.5 µM.

Regarding `COc1ccc(Nc2nc(-n3cnc4ccccc43)cs2)cc1`, the IC50 in test [1] and in test [2] was > 100 µM each time.

In the case of `COc1ccc(Nc2nc(-n3ccnc3)cs2)cc1`, the IC50 in test [1] and in test [2] was > 100 µM each time.

`Cc1nc2ccccc2n1-c1csc(Nc2ccc(Br)cc2)n1`: the IC50 in test [3] was 1.25 µM; in test [1], 60 µM; in test [4], 1.2 µM; in test [2], 0.09 µM.

Regarding `Cc1cn(-c2csc(Nc3ccc(Br)cc3)n2)c(C)n1`, the IC50 in test [3] was 4 µM; in test [1], 45 µM; in test [2], 0.4 µM.

As for `Cc1nc2ccccc2n1-c1csc(Nc2ccccc2)n1`, the values for the 50% inhibitory concentration (IC50) in test [1] and in test [2] were 50 µM and 40 µM, respectively.

Regarding `Cc1nc2ccccc2n1-c1csc(Nc2cccc(Br)c2)n1`, the IC50 was 85 µM in test [1] and 36 µM in test [2].

With `COc1ccc(Nc2nc(-n3c(C)nc4ccccc43)cs2)cc1`, the IC50 in test [3] turned out to be 0.75 µM; in test [1], 52.5 µM; in test [4], 1.25 µM; in test [2], 0.025 µM.

For the compound `Cc1nc(C)c(-c2csc(Nc3ccc(Br)cc3)n2)s1`, the IC50 amounted to 1 µM in test [3], 30 µM in test [1] and 0.7 µM in test [2].

Consider `Cc1ccc(Nc2nc(-n3ccnc3C)cs2)cc1`, for which the IC50 in test [3] is 0.75 µM; in test [1], > 100 µM; in test [4], 3 µM; in test [2], 0.45 µM.

For `c1ccc(Nc2nc(-n3cnc4ccccc43)cs2)cc1`, the IC50 in test [1] and in test [2] was > 100 µM in each case.

Take `Brc1ccc(Nc2nc(-n3cnc4ccccc43)cs2)cc1`: the IC50 was 100 µM in test [3], > 100 µM in test [1] and > 100 µM in test [2].

As for `Cc1nccn1-c1csc(Nc2ccc(Br)cc2)n1`, the Activity entry in test [5] was “Not toxic”. Moreover, the results for the IC50 in test [1] and in test [2] were > 100 µM and 30 µM, respectively.

On to `COc1cc2c(c(OC)c1OC)-c1ccc(OC)c(=O)cc1[C@@H](NC(C)=O)CC2` [COLCHICINE], for which the IC50 in test [1] is > 5 µM; in test [2], 0.016 µM.

For the compound `COc1cccc(Nc2nc(-n3ccnc3C)cs2)c1`, the IC50 in test [1] was > 100 µM; in test [2], 22.5 µM.

For `Cc1nccn1-c1csc(Nc2ccc(S(N)(=O)=O)cc2)n1`, the IC50 in test [1] was > 100 µM; in test [2], 49 µM.

On to `COc1cc([C@@H]2c3cc4c(cc3[C@H](O)[C@H]3COC(=O)[C@H]23)OCO4)cc(OC)c1OC` [PODOFILOX], for which the IC50 in test [1] was > 0.5 µM; in test [2] it was 0.029 µM.

Turning to `Cc1ccc(Nc2nc(-n3cc(C)nc3C)cs2)cc1`, the IC50 is 6.25 µM in test [3], > 100 µM in test [1] and 0.2 µM in test [2].

The values above are taken from ChEMBL document CHEMBL1137258 (J Med Chem, 2006).
